# In the library only some 0.72% were active in any assay of this set; here they are far more common.
# AI-2 QS modul: Vibrio harveyi AI-2 quorum sensing modulation. 0.4% of 300,000 active. Vibrio harveyi JMH597 AI-2 luminescence/OD600 ratio, 9 h; stronger effect = lower value; strain lacks LuxN and CqsS sensors; 0 = neutral-control median. activity change, % at 7.5 µM; in the data active = activity change below about -75%, passing the limit was not always enough; inconclusive = no clear call, values can overlap the other calls;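 also: luminescence divided by OD600 gain over 9 h not by final OD600 alone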
# STK33 inh: inhibitors of human STK33 kinase; Q9BYT3; AID 2661; 0.073% of 320,000 active; purified STK33, MBP phosphorylation, ADP-Glo luminescence; inhibition, % at 10 µM;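 active = inhibition at or above 25%, using the most active replicate where run in duplicate; inactive = inhibition below 25%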
# GSK3beta inhib: blocks human GSK3beta kinase activity; P49841; GST-GSK3beta kinase, ADP-Glo luminescence, 60 min; stronger effect = lower value; activity score (negative = inhibition), % at 10 µM; 0.038% of 300,000 active; AID 2097;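 active = more than half of replicate wells score below -50%, meaning over 50% inhibition versus plate controls; inconclusive = some replicates but at most half score below -50%; inactive = no replicate scores below -50%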;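 also: 0% = median DMSO wells and -100% = median GW8510 positive control wells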
#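 Test system: GST-fused GSK3beta enzyme, cell-free | Quantity: 1.6 ng GST-GSK3beta enzyme per well | Reagent: 25 µM ATP with peptide substrate | Schedule: 60 min enzyme reaction, room temperature | Signal: Luminescent ADP-Glo measurement of ADP formed | Read-out basis: Score relative to plate controls | Control set: DMSO and 20 µM GW8510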
# Yeast superoxide: yeast age-related superoxide inhibition as caloric restriction mimetic | S. cerevisiae aged cells, superoxide DHE fluorescence; stronger effect = lower value | superoxide response (% of plate mean), % at 10 µM | 0.18% of 330,000 active | AID 2690;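 active = superoxide response under a set limit, about three screen SD below normal, cut at about 65% in these data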;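 also: yeast aged for seven days with compound at 30 °C before DHE staining; 100% = average MFI of all compound-treated wells on the plate with controls excluded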
# GSK3 alpha inh: human GSK-3 alpha kinase inhibition. inhibition, % at 10 µM. ADP-Glo luminescence, 60 min. 0.1% of 320,000 active;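 active = more than half of replicates show inhibition above 20%; inconclusive = some but at most half of replicates above 20% inhibition; inactive = no replicate shows inhibition above 20%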;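 also: GST-tagged GSK-3 alpha with peptide substrate and 25 µM ATP; 0% = DMSO neutral wells and 100% = GW8510 positive control wells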
# Target sequence (P49840 whole entry, looked up): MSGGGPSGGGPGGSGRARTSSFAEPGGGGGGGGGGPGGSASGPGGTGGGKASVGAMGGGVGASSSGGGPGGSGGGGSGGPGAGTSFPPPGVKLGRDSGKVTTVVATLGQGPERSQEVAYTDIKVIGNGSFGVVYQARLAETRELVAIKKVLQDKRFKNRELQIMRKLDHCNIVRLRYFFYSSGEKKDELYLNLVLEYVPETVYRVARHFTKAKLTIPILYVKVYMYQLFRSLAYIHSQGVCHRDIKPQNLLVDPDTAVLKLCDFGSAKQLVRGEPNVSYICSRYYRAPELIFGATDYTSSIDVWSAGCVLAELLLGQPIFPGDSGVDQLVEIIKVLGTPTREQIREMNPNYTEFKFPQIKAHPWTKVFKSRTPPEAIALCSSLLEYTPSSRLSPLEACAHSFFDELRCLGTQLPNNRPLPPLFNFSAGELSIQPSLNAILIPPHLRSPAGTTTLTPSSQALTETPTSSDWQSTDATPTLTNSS
# PolyA inh: blocks polyadenylation in yeast reporter cells | S. cerevisiae SKY197-pL101 polyadenylation reporter, beta-gal luminescence; efflux-impaired pdr1/pdr3 knockout yeast; score 100 = 6 SD above DMSO | 0.02% of 300,000 active | AID 1875 | activity score, % at 12 µM;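 active = lowest replicate activity score at least 50, where 100 means six control SD above control mean; inconclusive = lowest score under 50 but half or more replicates reach 50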;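 also: yeast exposed to compound for 9 h at 30 °C; higher score means more reporter readthrough which indicates perturbed polyadenylation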
# JMH597 growth rt: retest Vibrio harveyi JMH597 growth inhibition; shares compounds with AI-2 QS modul; OD600 absorbance, 9 h; lacks LuxN and CqsS sensors; growth inhibition, % at 7.5 µM; 1% of 750 active;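 active = every replicate shows growth inhibition above 50%; inconclusive = at least half, but not all, replicates pass that cutoff; inactive = fewer than half of replicates pass it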
# BB721 lum counter: retest counter-screen: luminescence loss in constitutive-on quorum sensing strain BB721; AID 2727; inhibition, % at 7.5 µM; Vibrio harveyi BB721 luminescence, 9 h; shares compounds with AI-2 QS modul; 95% of 750 active;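 active = inhibition above about 80% in every replicate, not just on average, limit read from the data; inconclusive = at least half of replicates past the limit, but not all; inactive = fewer than half of replicates past the limit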
# BB721 growth rt: retest: inhibitors of Vibrio harveyi BB721 growth; OD600 absorbance, 9 h; shares compounds with AI-2 QS modul; 3% of 750 active; AID 2728; growth inhibition, % at 7.5 µM;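 active = every replicate shows growth inhibition above 50%; inconclusive = at least half but not all replicates above 50% inhibition; inactive = under half of replicates above 50% inhibition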
# JMH597 AI-2 mod: Vibrio harveyi AI-2 signaling luminescence modulation – JMH597 strain, confirmation; shares compounds with AI-2 QS modul; Vibrio harveyi JMH597 AI-2 quorum sensing luminescence, 9 h; luxN and CqsS knockout, AI-2 only; inhibition, % at 7.5 µM; 97% of 750 active;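 active = every replicate shows more than 75% inhibition of signal versus neutral control wells; inconclusive = half to three quarters of replicates exceed 75% inhibition; inactive = fewer than half of replicates exceed 75% inhibition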
# Active calls of the source: *; u = inconclusive; x = not tested or not shown.
SMILES,AI-2 QS modul,STK33 inh,GSK3beta inhib,Yeast superoxide,GSK3 alpha inh,PolyA inh,JMH597 growth rt,BB721 lum counter,BB721 growth rt,JMH597 AI-2 mod
C(=N\c1ncnc2sccc12)/NOCc1ccccc1,-95*,3,2,114,-2,95*,-11,98*,-24,98*
CN(C)S(=O)(=O)c1ccc(C(=O)OCC(=O)NCc2ccccc2)cc1,-26,0,3,112,-3,-8,x,x,x,x
Cc1cc(C)cc(NC(=O)CN2C(=O)NC(C)(c3ccccc3)C2=O)c1 (stereo not given),-83*,0,1,102,-2,17,-23,86*,-31,92*
NC(=O)NC(=O)CN1C(=O)NC(c2ccccc2)(c2ccccc2)C1=O,7,1,1,98,-3,2,x,x,x,x
CCOC(=O)c1cccc(NC(=S)NCc2ccc(C)cc2)c1,-85*,0,2,96,-3,-13,-10,89*,1,91*
CC(=O)c1ccc(NC(=O)CCc2ccc(C)o2)cc1,-88*,1,-1,95,1,5,-2,95*,-16,96*
O=C(c1ccc2c3n(nc2c1)-c1ccc(Cl)cc1CO3)N1CCOCC1,10,2,-1,111,1,8,x,x,x,x
COc1ccc(C(=O)/C=C/c2ccc(OC3CSC3)cc2)cc1OC,16,-4,-2,102,-1,8,x,x,x,x
Cc1ccc(C)c(S(=O)(=O)c2c[nH]c(=S)[nH]c2=O)c1,23,0,-1,109,-16,-10,x,x,x,x
CCC(C)c1ccc(O)c(NC(=S)NC(=O)c2cccnc2)c1 (stereo not given),-36,-1,-1,103,1,-22,x,x,x,x
COCCn1c(SC(C)C(=O)Nc2ccc(N3CCOCC3)cc2)nnc1-c1ccncc1 (stereo not given),17,-4,2,103,1,7,x,x,x,x
O=C(C#Cc1ccccc1)NCc1ccccc1F,-85*,1,-2,97,0,-8,16,94*,15,95*
CC(C)=CC(=O)OCC(=O)Nc1ccc(SC(F)F)cc1,-87*,-2,-3,101,-7,15,19,93*,-3,96*
COc1ccc(NS(=O)(=O)c2ccc(Cl)c(N)c2)cc1Br,16,0,2,99,0,2,x,x,x,x
Clc1ccc(/C=N/N2CCN(Cc3ccccc3)CC2)cc1,3,x,-1,110,x,-8,x,x,x,x
Cc1cccc(NC(=O)C(C)Sc2nc3nc(C)cc(C)n3n2)c1 (stereo not given),x,-1,x,118,-4,x,x,x,x,x
C=CCn1c(SCC(=O)NC2CCCCC2)nnc1-c1cccnc1,-1,-1,0,96,0,u,x,x,x,x
CCCS(=O)(=O)N1CCCC(C(=O)Nc2ccc3c(c2)CCC3)C1 (stereo not given),30,0,-3,93,0,-8,x,x,x,x
COc1ccc(C2(C)NC(=O)N(CC(=O)Nc3ccc(S(=O)(=O)N4CCCC4)cc3)C2=O)cc1 (stereo not given),-90*,2,3,88,-1,16,-31,89*,-11,94*
Cc1cc(N2CCCCC2)nc2ccc(NC(=O)c3ccc(Br)o3)cc12,19,4,-1,108,1,-13,x,x,x,x
C=CCNC(=O)NC(=O)CN1C(=O)NC(c2ccccc2)(c2ccccc2)C1=O,-85*,0,-1,83,1,-4,-4,94*,-9,96*
CC(=O)c1c(C)cc(C)c(CSc2nnc(-c3ccco3)o2)c1C,-81*,0,5,78,1,20,22,89*,16,91*
S=c1nc(C2CC2)n(-c2ccccc2)[nH]1,14,-1,0,78,-2,1,x,x,x,x
O=C(NCCc1cccnc1)c1cc(COc2ccc(F)cc2Cl)on1,-31,1,-1,113,2,8,x,x,x,x
CN(c1ncnc(N)c1[N+](=O)[O-])C1CCS(=O)(=O)C1 (stereo not given),7,-1,-37,109,55*,8,x,x,x,x
SMILES,AI-2 QS modul,STK33 inh,GSK3beta inhib,Yeast superoxide,GSK3 alpha inh,PolyA inh,JMH597 growth rt,BB721 lum counter,BB721 growth rt,JMH597 AI-2 mod
Brc1cccc(CSc2nnc(-c3ccncc3)o2)c1,-85*,2,-70*,122,59*,x,15,95*,6,96*
CC(C)(C)[C@@H]1COC(=O)[C@H](Cc2ccc(F)cc2)C/C=C\C[C@H](CC(=O)N(CCO)Cc2ccccc2)C(=O)N1,x,0,x,93,2,x,x,x,x,x
O=C(CN1C(=O)NC2(CCOc3ccccc32)C1=O)Nc1ccc(F)c(F)c1F (stereo not given),-79*,-1,2,95,0,17,-6,87*,-8,91*
O=C(CN1C(=O)NC2(CCc3ccccc32)C1=O)Nc1cccc(F)c1 (stereo not given),-84*,-3,5,107,-1,24,-2,92*,16,95*
O=C(/C=C/c1ccco1)NCc1ccc(F)cc1,-85*,0,1,96,-3,-8,16,94*,16,96*
O=C(COc1ccc(F)cc1)Nc1nnc(S(=O)(=O)N2CCCC2)s1,4,-1,-1,105,-3,u,x,x,x,x
CCn1cc(C(=O)NNC(=O)c2ccc(Cl)cc2)c(=O)c2ccc(C)nc21,11,-1,4,122,-2,3,x,x,x,x
COc1ccc(-c2nc3ncccc3o2)cc1NC(=O)c1ccco1,9,-1,-4,84,2,-17,x,x,x,x
CC1(c2ccccc2)NC(=O)N(CC(=O)NC(=O)NCc2ccco2)C1=O (stereo not given),-82*,0,1,120,1,-5,-16,88*,-6,92*
CCOC(=O)C1=C(COC(=O)C2CC(=O)N(c3ccccc3F)C2)NC(=O)NC1C (stereo not given),x,1,x,107,0,x,x,x,x,x
O=C(Nc1cnn(Cc2ccc(Cl)cc2)c1)c1cnccn1,-96*,0,0,124,6,-7,1,99*,8,99*
COc1ccc(CNC(=O)Nc2cc(C)cc(C)c2)cc1,u,-1,1,107,0,-14,7,96*,-6,97*
CC1Cc2ccccc2N1C(=O)COC(=O)c1ccc(Cl)c(S(=O)(=O)N2CCOCC2)c1 (stereo not given),x,-1,x,85,-4,x,x,x,x,x
N#Cc1ccccc1CSc1nnc(-c2ccncc2)o1,27,2,-52*,80,21,-1,x,x,x,x
O=C(c1ccncc1)N1CCN(S(=O)(=O)c2cccc(C(F)(F)F)c2)CC1,x,-1,x,104,1,x,x,x,x,x
CN(CCOc1ccccc1)C(=O)c1cc([N+](=O)[O-])cc([N+](=O)[O-])c1,37,0,-1,129,-3,-22,x,x,x,x

# Source: PubChem
